Test results as given in ChEMBL document CHEMBL1130246, “Tyrosine kinase inhibitors. 13. Structure-activity relationships for soluble 7-substituted 4-[(3-bromophenyl)amino]pyrido[4,3-d]pyrimidines designed as inhibitors of the tyrosine kinase activity of the epidermal growth factor receptor” (J Med Chem, 1997).
In brackets after ≈: the same amount, converted by molar mass. Several values for one entry are separate records, joined by “and”; a condition that tells them apart may be missing. Identical values can stand only once.

Columns and labels:
[1] = biological target: T1, Epidermal growth factor receptor (Homo sapiens, UniProt P00533); test: Inhibition of phosphorylation of polyglutamic acid/tyrosine random copolymer by epidermal growth factor receptor.
[2] = biological target: T1, Epidermal growth factor receptor; test: Inhibition of epidermal growth factor receptor (EGFR) autophosphorylation in A431 cells
Mus musculus [3] = species on record: Mus musculus; test: Ratio of median treated tumor mass on the last day of therapy divided by the median control tumor mass x 100%.; type: functional
Summary of the method: (§1)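 Mice 18-22 g, randomized, implanted sc with A431 epidermoid or EGFR-transfected NIH 3T3 tumor fragments in right axilla on day 0; tumors maintained by serial passage in NCr nu/nu nude mice. Isethionate salts given ip in water, b.i.d. on indicated schedules (days 7-21, 3-17 or 1-15), dosed by average cage weight; solutions prepared 5 days at a time. Maximum treatment-related body weight loss recorded.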

Mus musculus [4] = species on record: Mus musculus; test: Treatment-related weight loss in mice; type: functional; summary of the method: as §1
[5] = Solubility in water was determined; type: physicochemical
Summary of the method: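 Drug weighed to give approximately 50 mM, sonicated 30 min in 0.05 M sodium lactate buffer (neutral compounds, amine hydrochlorides) or water (sodium salts of acids), left 30 min, centrifuged 13 000 rpm 3 min; supernatant concentration measured by HPLC against calibration from MeOH or DMSO stocks, assuming linear response; 20 °C.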

[6] = biological target: T1, Epidermal growth factor receptor; test: Inhibition of epidermal growth factor receptor (EGFR) from human A431 carcinoma cells

T1 sequence (P00533 whole entry): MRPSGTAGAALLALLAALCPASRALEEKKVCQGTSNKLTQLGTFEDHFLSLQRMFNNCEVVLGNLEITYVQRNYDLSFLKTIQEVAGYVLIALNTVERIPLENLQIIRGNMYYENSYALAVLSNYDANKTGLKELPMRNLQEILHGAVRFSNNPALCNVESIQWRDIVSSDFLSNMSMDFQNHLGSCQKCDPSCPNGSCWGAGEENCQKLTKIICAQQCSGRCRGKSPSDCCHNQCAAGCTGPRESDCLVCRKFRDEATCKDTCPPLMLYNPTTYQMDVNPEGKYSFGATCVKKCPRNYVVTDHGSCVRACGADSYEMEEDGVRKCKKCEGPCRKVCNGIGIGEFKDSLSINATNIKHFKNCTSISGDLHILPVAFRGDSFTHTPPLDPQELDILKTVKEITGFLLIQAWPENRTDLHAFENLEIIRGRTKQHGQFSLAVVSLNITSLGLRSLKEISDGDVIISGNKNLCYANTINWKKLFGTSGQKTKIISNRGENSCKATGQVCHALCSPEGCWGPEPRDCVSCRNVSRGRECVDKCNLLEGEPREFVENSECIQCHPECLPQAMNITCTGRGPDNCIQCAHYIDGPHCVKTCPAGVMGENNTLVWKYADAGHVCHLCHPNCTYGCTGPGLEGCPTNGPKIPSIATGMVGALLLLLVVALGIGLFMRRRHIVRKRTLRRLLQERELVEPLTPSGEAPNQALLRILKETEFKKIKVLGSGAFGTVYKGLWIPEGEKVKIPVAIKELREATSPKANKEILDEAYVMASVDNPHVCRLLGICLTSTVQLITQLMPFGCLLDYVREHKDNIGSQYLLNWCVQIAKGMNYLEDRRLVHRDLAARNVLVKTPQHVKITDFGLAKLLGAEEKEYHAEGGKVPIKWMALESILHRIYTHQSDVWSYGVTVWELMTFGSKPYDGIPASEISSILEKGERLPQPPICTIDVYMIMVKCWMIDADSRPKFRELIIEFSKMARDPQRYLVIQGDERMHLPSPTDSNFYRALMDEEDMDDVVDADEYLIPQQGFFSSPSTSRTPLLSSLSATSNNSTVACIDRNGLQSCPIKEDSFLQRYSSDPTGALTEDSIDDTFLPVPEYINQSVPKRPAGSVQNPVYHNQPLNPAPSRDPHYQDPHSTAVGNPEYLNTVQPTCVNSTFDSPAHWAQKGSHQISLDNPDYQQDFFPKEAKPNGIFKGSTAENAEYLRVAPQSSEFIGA

IC50 [1] | SMILES | further results
14 nM | OCC(CO)Nc1cc2ncnc(Nc3cccc(Br)c3)c2cn1 | –
40 nM | CN(C)CCN(C)c1cc2ncnc(Nc3cccc(Br)c3)c2cn1 | –
0.92 nM | OCC(O)CNc1cc2ncnc(Nc3cccc(Br)c3)c2cn1 (stereo unspecified) | IC50 [2]: 227 nM
– | Brc1cccc(Nc2ncnc3cc(NCCCn4ccnc4)ncc23)c1 | solubility [5]: > 40 mM; IC50 [6]: 0.51 nM
8.8 nM | CN(C)CCCNc1cc2ncnc(Nc3cccc(Br)c3)c2cn1 | –
16 nM | CN(CC(=O)O)c1cc2ncnc(Nc3cccc(Br)c3)c2cn1 | –
0.24 nM | OCCNc1cc2ncnc(Nc3cccc(Br)c3)c2cn1 | –
1.2 nM | OCCN(CCO)CCCNc1cc2ncnc(Nc3cccc(Br)c3)c2cn1 | –
1.4 nM | CNc1cc2ncnc(Nc3cccc(C)c3)c2cn1 | –
0.61 nM | O=C(O)CCNc1cc2ncnc(Nc3cccc(Br)c3)c2cn1 | IC50 [2]: 11400 nM
3.2 nM | CN(CC(O)C(O)C(O)C(O)CO)c1cc2ncnc(Nc3cccc(Br)c3)c2cn1 (stereo unspecified) | –
45 nM | CN(C)CCNc1cc2ncnc(Nc3cccc(Br)c3)c2cn1 | –
1.4 nM | O=S(=O)(O)CCNc1cc2ncnc(Nc3cccc(Br)c3)c2cn1 | IC50 [2]: > 1000 nM
0.28 nM | O=C(O)CCCNc1cc2ncnc(Nc3cccc(Br)c3)c2cn1 | –
12 nM | OCCN(CCO)c1cc2ncnc(Nc3cccc(Br)c3)c2cn1 | –
4.8 nM | OCC(O)C(O)C(O)C(O)CNc1cc2ncnc(Nc3cccc(Br)c3)c2cn1 (stereo unspecified) | –
8.4 nM | CN(C)CCCCCNc1cc2ncnc(Nc3cccc(Br)c3)c2cn1 | –
7.4 nM | CN(C)CCCCNc1cc2ncnc(Nc3cccc(Br)c3)c2cn1 | Weight loss (Mus musculus [4]): 1 g
– | Brc1cccc(Nc2ncnc3cc(NCCc4c[nH]cn4)ncc23)c1 | solubility [5]: 35 mM (≈ 14.4 mg/mL); IC50 [6]: 0.91 nM
1.5 nM | O=C(O)CNc1cc2ncnc(Nc3cccc(Br)c3)c2cn1 | –
5.4 nM | Cc1cccc(Nc2ncnc3cc(NCCCCN(C)C)ncc23)c1 | –
0.74 nM | [O-][N+]1(CCCNc2cc3ncnc(Nc4cccc(Br)c4)c3cn2)CCOCC1 | IC50 [2]: > 1000 nM
– | Cc1cccc(Nc2ncnc3cc(NCCc4c[nH]cn4)ncc23)c1 | solubility [5]: > 39 mM; IC50 [6]: 7.2 nM
4.9 nM | CN1CCN(CCCNc2cc3ncnc(Nc4cccc(Br)c4)c3cn2)CC1 | –
7.1 nM | NNc1cc2ncnc(Nc3cccc(Br)c3)c2cn1 | –
3.2 nM | CN(CC(O)CO)c1cc2ncnc(Nc3cccc(Br)c3)c2cn1 (stereo unspecified) | –
– | Cc1cccc(Nc2ncnc3cc(NCCCn4ccnc4)ncc23)c1 | solubility [5]: > 34 mM; IC50 [6]: 3.5 nM
2.6 nM | CN(CCO)c1cc2ncnc(Nc3cccc(Br)c3)c2cn1 | –
5.6 nM | Cc1cccc(Nc2ncnc3cc(NCCCN4CCN(C)CC4)ncc23)c1 | –
9.2 nM | OCCN(CCO)CCNc1cc2ncnc(Nc3cccc(Br)c3)c2cn1 | –

SMILES | IC50 [1] | further results
Brc1cccc(Nc2ncnc3cc(NCCCCN4CCOCC4)ncc23)c1 | 5.4 nM | –
Brc1cccc(Nc2ncnc3cc(NCCCN4CCOCC4)ncc23)c1 | 1.9 nM | IC50 [2]: 8.1 nM; T/C (Mus musculus [3]): 34%; Weight loss (Mus musculus [4]): 1.7 g and 0.9 g
Brc1cccc(Nc2ncnc3cc(NCCN4CCOCC4)ncc23)c1 | 3.2 nM | IC50 [2]: 36 nM
